Experimental data published in ChEMBL document CHEMBL4316634, “Immunomodulatory Biscembranoids and Assignment of Their Relative and Absolute Configurations: Data Set Modulation in the Density Functional Theory/Nuclear Magnetic Resonance Approach” (J Nat Prod, 2019).
Calls of active or inactive are those of the source. No cut-off for these calls is given here.

Key:
Splenocyte [1] = assay: Cytotoxicity in C57BL/6 mouse splenocytes assessed as effect on cell viability at 3 uM by FACScan flow cytometry; format: cell-based
How it was run: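 Splenocytes at 2 × 10^6 cell/mL from C57BL/6 mice exposed to compounds at 3 μM for 24 h, with Con A (5 μg/mL) as positive control. Cells were then collected, washed in PBS and read at once by flow cytometry for apoptosis.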

Splenocyte [2] = assay: Immunomodulatory activity in C57BL/6 mouse splenocytes assessed as reduction in CD4+/CD8+ cells ratio at 3 uM incubated for 24 hrs by flow cytometric analysis; format: functional, cell-based
How it was run: (§1)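 C57BL/6 splenocytes given compounds at 3 μM for 24 h under Con A-induced activation, with Con A (5 μg/mL) as positive control. Cells were stained with PE-CD3, FITC-CD4 and Percp/cy5.5-CD8. CD3+, CD4+ and CD8+ percentages were measured by flow cytometry, and the CD4+/CD8+ ratio was derived from them. Values are mean ± SD, n = 3.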

Splenocyte [3] = assay: Immunomodulatory activity in C57BL/6 mouse splenocytes assessed as induction of CD3+ T cells proliferation at 3 uM incubated for 24 hrs by flow cytometric analysis; format: functional, cell-based; how it was run: as §1
Splenocyte [4] = assay: Immunomodulatory activity in C57BL/6 mouse splenocytes assessed as increase in CD4+/CD8+ cells ratio at 3 uM incubated for 24 hrs by flow cytometric analysis; format: functional, cell-based; how it was run: as §1

| SMILES | Activity (Splenocyte [1]) | Activity (Splenocyte [2]) | Activity (Splenocyte [3]) | Activity (Splenocyte [4]) |
| --- | --- | --- | --- | --- |
| CC(=O)O[C@H]1C/C(C)=C/CC[C@H](C)CC(=O)C[C@@]23C(=O)O[C@@H]([C@@H]1C(C)C)[C@@H]2CC(C)=C1CCC2=CCC[C@@](C)(OC2=O)[C@@H](O)CC/C(C)=C\[C@@H]13 | Non-Toxic |  |  |  |
| CC(=O)O[C@H]1C/C(C)=C/CC/C(C)=C\C(=O)C[C@@]23C(=O)O[C@@H]([C@@H]1C(C)C)[C@@H]2CC(C)=C1CCC2=CCC[C@@](C)(OC2=O)[C@@H](O)CC/C(C)=C\[C@@H]13 | Non-Toxic | Active |  |  |
| CC(=O)O[C@H]1C/C(C)=C/C/C=C(/C)CC(=O)C[C@@]23C(=O)O[C@@H]([C@@H]1C(C)C)[C@@H]2CC(C)=C1CCC2=CCC[C@@](C)(OC2=O)[C@@H](O)CC/C(C)=C/[C@@H]13 | Non-Toxic |  | Active |  |
| CC(=O)O[C@H]1C/C(C)=C/CC[C@H](C)CC(=O)C[C@@]23C(=O)O[C@@H]([C@@H]1C(C)C)[C@@H]2CC(C)=C1CCC2=CCC[C@@](C)(OC2=O)[C@@H](O)CC/C(C)=C/[C@@H]13 | Non-Toxic |  |  | Active |
| CC(=O)O[C@H]1C/C(C)=C/CC/C(C)=C/C(=O)C[C@@]23C(=O)O[C@@H]([C@@H]1C(C)C)[C@@H]2CC(C)=C1CCC2=CCC[C@@](C)(OC2=O)[C@@H](O)CC/C(C)=C/[C@@H]13 | Non-Toxic |  | Active | Active |
| CC(=O)O[C@H]1C/C(C)=C/CC/C(C)=C\C(=O)C[C@@]23C(=O)O[C@@H]([C@@H]1C(C)C)[C@@H]2CC(C)=C1CCC2=CCC[C@@](C)(OC2=O)[C@@H](O)CC/C(C)=C/[C@@H]13 | Non-Toxic |  |  |  |
| CC1=C2CCC3=CCC[C@@](C)(OC3=O)[C@@H](O)CC/C(C)=C/[C@@H]2[C@]23CC(=O)C[C@@H](C)CC/C=C(\C)CC(=O)[C@@H](C(C)C)[C@H](OC2=O)[C@@H]3C1 | Non-Toxic |  |  |  |
